# According to ChEMBL document CHEMBL1141070, “Synthesis and biological activity of flurbiprofen analogues as selective inhibitors of beta-amyloid(1)(-)(42) secretion” (J Med Chem, 2005):
# Legend:
# [1] = target: T1, Cytochrome P450 1A2 (Homo sapiens, UniProt P05177); test: Interaction with human cytochrome P450 isoform 1A2 expressed in baculovirus-insect cells; format: ADME
# T1 sequence (P05177 whole entry): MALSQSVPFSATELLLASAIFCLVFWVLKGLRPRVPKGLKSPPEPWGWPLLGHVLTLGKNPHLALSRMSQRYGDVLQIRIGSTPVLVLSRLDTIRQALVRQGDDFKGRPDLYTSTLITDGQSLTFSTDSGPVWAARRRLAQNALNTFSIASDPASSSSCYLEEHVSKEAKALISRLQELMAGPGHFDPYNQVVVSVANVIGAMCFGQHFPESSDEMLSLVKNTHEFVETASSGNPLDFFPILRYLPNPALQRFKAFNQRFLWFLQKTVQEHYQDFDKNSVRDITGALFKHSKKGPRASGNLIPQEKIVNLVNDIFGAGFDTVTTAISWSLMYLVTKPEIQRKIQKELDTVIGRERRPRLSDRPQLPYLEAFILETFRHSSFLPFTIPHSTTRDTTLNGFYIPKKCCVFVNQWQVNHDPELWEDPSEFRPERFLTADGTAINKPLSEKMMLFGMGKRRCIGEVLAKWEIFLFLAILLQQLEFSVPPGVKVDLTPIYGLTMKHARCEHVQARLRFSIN
# Method in brief: (§1)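 Supersome microsomes from baculovirus-insect cells expressing human CYP1A2, 2C9, 2C19, 2D6 or 3A4 were used with isoform-specific fluorogenic substrates. Compounds were serially diluted with an NADP⁺/glucose-6-phosphate regenerating system in 0.35 M potassium phosphate, pH 7.4. Plates were prewarmed 10 min at 37 °C, reactions stopped with acetonitrile/Tris, and fluorescence read. IC50 was obtained by nonlinear regression.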
# [2] = target: Cytochrome P450 2C9 (Homo sapiens, UniProt P11712); test: Interaction with human cytochrome P450 isoform 2C9 expressed in baculovirus-insect cells; format: ADME
# Method in brief: (§2)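 Microsomes from baculovirus-insect cells expressing human CYP1A2, 2C9, 2C19, 2D6 or 3A4. Compound serially diluted with an NADPH-regenerating mix (16.3 μM NADP+, 0.83 mM glucose-6-phosphate, 0.83 mM MgCl2, 0.4 U/mL G6PDH). Pre-warmed 10 min at 37 °C, then isoform-specific substrate added in 0.35 M potassium phosphate pH 7.4. Fluorometric read-out; IC50 by nonlinear regression.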
# [3] = target: Cytochrome P450 2D6 (Homo sapiens, UniProt P10635); test: Interaction with human cytochrome P450 isoform 2D6 expressed in baculovirus-insect cells; format: ADME; method in brief: as §1
# [4] = target: Cytochrome P450 3A4 (Homo sapiens, UniProt P08684); test: Interaction with human cytochrome P450 isoform 3A4 expressed in baculovirus-insect cells; format: ADME; method in brief: as §1
# [5] = target: T2, Cytochrome P450 2C19 (Homo sapiens, UniProt P33261); test: Interaction with human cytochrome P450 isoform 2C19 expressed in baculovirus-insect cells; format: ADME; method in brief: as §2
# [6] = target: T3, Amyloid-beta precursor protein (Homo sapiens, UniProt P05067); test: Inhibitory concentration against beta-amyloid-42 (Abeta42) secretion was evaluated in human neuroglioma cells (H4-APP695NL); format: functional, cell-based
# Method in brief: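 H4-APP695NL human neuroglioma cells (APP695 Swedish K595N/M596L) seeded at 2 × 10^5/well and grown 24 h to confluence. Increasing compound concentrations added overnight; DMSO 1% as vehicle. Supernatant Aβ42 or Aβ40 measured by electrochemiluminescence immunoassay: biotinylated 4G8 plus C-terminus-specific rabbit antibodies, captured on streptavidin beads.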
# Target sequence in this assay (P05067 18-770 limits assumed): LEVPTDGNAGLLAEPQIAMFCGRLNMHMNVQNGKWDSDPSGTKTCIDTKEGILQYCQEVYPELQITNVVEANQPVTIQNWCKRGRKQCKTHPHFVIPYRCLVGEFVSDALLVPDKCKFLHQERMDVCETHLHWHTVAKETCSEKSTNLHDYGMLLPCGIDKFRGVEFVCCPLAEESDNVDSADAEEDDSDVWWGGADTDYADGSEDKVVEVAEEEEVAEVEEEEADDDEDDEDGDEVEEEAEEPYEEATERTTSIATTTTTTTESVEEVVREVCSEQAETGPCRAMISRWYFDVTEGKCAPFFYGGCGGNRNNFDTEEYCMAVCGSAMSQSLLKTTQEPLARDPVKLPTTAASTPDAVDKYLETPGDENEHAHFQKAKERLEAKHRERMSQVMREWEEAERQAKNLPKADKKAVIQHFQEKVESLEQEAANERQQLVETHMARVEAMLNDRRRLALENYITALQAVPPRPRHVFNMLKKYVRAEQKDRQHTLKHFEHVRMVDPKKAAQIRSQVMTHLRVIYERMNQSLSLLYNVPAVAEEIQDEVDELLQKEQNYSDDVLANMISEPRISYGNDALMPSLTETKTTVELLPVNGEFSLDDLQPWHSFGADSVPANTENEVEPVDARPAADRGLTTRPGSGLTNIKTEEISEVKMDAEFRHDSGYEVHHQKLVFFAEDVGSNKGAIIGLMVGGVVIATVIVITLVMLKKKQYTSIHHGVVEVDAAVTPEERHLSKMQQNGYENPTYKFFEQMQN
# [7] = target: T3, Amyloid-beta precursor protein; details: at 100 µM
# Target sequence in this assay (P05067 whole entry): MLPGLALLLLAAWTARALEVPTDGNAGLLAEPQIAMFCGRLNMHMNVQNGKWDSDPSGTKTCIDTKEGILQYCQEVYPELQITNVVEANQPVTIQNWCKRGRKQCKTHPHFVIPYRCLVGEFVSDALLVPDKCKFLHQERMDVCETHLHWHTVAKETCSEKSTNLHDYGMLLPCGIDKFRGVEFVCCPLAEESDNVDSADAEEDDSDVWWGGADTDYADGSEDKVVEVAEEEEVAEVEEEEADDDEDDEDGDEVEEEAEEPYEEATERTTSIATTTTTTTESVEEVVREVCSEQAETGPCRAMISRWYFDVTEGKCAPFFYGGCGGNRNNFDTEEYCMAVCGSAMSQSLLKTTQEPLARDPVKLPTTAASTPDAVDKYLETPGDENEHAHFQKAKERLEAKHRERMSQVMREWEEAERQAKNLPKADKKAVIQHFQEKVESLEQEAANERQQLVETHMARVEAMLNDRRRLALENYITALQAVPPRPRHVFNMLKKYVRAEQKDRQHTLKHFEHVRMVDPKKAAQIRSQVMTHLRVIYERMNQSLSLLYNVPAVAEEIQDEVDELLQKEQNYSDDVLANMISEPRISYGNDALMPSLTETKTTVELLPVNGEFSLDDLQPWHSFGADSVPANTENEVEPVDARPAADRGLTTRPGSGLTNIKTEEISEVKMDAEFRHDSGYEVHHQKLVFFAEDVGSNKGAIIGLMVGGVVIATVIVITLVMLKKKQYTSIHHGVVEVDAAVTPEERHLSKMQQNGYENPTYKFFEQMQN
# [8] = In vivo steady state metabolic clearance of the compound; details: rat
# [9] = Area under curve after administration to rats at a dose of 7.6 mg/kg orally; format: ADME, organism-based; parameters: dose 7.6 mg/kg, route oral; details: rat, in vivo, po
# [10] = Area under curve after administration to rats at adose of 1.5 mg/kg intravenously; format: ADME, organism-based; parameters: dose 1.5 mg/kg, route intravenous; details: rat, in vivo, iv
# [11] = Maximum time corresponding to maximum concentration after administration to rats at a dose of 7.6 mg/kg orally; format: ADME, organism-based; parameters: dose 7.6 mg/kg, route oral; details: rat, in vivo, po
# [12] = Maximum time corresponding to maximum concentration after administration to rats at a dose of 1.5 mg/kg intravenously; format: ADME, organism-based; parameters: dose 1.5 mg/kg, route intravenous; details: rat, in vivo, iv
# [13] = Absolute oral bioavailability after administration to rats at a dose of 7.6 mg/kg orally; format: ADME, organism-based; details: rat, in vivo
# [14] = Maximal concentration in rats after 1.5 mg/kg intravenous dose; format: ADME, organism-based; parameters: dose 1.5 mg/kg, route intravenous; details: rat, in vivo
# [15] = Intestinal drug absorption was estimated in vitro using human colon adenocarcinoma (Caco-2) cell monolayers; format: ADME
# Method in brief: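 Caco-2 monolayers on polycarbonate Transwell inserts, 2 h at 37 °C. Apical and basolateral solutions analysed by LC-MS/MS (SRM). Papp = Cb·Vb/(C0·A·t).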
# [16] = target: T4, Prostaglandin G/H synthase 1 (Rattus norvegicus, UniProt Q63921); test: Concentration required to inhibit cyclooxygenase-1 in rat blood
# T4 sequence (Q63921 whole entry): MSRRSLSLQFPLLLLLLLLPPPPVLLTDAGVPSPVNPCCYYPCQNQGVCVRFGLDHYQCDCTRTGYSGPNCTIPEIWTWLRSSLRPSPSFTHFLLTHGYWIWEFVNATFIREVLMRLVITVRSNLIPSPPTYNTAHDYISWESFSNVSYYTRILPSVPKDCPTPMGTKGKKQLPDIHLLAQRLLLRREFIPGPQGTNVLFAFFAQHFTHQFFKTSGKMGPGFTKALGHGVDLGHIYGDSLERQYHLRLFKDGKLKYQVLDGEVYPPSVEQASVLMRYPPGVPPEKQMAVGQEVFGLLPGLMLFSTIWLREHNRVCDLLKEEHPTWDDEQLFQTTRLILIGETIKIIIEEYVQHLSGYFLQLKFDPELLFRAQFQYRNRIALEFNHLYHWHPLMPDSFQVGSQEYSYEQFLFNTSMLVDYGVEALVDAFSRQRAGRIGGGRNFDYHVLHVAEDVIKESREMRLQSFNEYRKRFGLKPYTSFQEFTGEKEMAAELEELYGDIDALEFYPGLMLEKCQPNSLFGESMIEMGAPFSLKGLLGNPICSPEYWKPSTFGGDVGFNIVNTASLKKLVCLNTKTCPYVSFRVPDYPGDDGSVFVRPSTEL
# Method in brief: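 Fresh rat whole blood was preincubated 1 h at 37 °C with compound (100 μM or a concentration series; DMSO 0.3% final). It was then stimulated 30 min with the Ca²⁺ ionophore A23187. Thromboxane B2 in the plasma was measured by radioimmunoassay.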
# [17] = Total body clearance after administration to rats at a dose of 1.5 mg/kg intravenously; format: ADME, organism-based; parameters: dose 1.5 mg/kg, route intravenous; details: rat, in vivo, iv
# [18] = Elimination phase half-life after administration to rats at a dose of 7.6 mg/kg orally; format: ADME, organism-based; parameters: dose 7.6 mg/kg, route oral; details: rat, in vivo, po
# [19] = Elimination phase half-life after administration to rats at a dose of 1.5 mg/kg intravenously; format: ADME, organism-based; parameters: dose 1.5 mg/kg, route intravenous; details: rat, in vivo, iv
# [20] = target: T2, Cytochrome P450 2C19; test: Compound was tested for interaction with baculovirus-insect cells expressing human cytochrome P450; No interactions at 100 uM; format: ADME
# [21] = Maximal concentration in rats after 7.6 mg/kg oral dose; format: ADME, organism-based; parameters: dose 7.6 mg/kg, route oral; details: rat, in vivo
# T2 sequence (P33261 whole entry, canonical isoform): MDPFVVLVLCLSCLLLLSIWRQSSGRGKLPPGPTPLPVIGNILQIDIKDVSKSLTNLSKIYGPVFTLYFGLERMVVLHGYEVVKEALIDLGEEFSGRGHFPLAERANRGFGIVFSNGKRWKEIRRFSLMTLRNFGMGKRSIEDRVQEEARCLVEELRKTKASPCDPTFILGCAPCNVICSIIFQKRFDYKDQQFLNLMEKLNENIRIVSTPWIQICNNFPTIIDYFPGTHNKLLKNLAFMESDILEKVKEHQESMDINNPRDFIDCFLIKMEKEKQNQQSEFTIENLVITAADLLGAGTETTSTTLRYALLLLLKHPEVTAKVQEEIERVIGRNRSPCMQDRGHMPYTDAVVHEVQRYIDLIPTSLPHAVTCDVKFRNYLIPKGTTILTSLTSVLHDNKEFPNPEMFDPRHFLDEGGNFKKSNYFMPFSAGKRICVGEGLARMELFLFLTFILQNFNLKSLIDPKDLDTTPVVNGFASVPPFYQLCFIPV
# Cytochrome P450 2D6, sequence (P10635 whole entry, canonical isoform): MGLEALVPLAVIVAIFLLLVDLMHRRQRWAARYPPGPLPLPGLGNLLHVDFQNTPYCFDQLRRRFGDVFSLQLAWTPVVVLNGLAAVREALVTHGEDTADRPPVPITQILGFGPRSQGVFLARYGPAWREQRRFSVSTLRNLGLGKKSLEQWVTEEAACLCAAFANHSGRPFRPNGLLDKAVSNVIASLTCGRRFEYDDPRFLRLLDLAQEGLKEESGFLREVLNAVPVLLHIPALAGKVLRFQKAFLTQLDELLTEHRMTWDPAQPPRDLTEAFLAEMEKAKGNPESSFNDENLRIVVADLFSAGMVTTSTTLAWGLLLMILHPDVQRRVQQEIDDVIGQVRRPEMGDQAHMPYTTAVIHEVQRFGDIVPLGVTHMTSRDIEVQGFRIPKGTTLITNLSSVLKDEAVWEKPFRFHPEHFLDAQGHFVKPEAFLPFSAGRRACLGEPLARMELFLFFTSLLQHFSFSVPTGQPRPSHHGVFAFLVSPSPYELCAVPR
# Cytochrome P450 3A4, sequence (P08684 whole entry, canonical isoform): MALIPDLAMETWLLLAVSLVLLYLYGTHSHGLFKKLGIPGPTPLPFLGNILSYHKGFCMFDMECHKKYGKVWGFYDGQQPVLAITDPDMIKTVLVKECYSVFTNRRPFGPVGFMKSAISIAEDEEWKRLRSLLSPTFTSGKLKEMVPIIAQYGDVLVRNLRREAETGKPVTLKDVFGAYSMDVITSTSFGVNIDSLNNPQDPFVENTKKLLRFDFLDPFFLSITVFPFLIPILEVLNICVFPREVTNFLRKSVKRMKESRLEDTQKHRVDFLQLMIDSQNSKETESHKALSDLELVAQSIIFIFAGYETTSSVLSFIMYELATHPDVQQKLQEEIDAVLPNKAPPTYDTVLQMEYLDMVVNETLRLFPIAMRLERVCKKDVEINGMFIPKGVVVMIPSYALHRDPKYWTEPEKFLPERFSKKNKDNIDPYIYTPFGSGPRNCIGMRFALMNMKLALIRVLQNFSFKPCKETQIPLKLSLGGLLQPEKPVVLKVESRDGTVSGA
# Cytochrome P450 2C9, sequence (P11712 whole entry, canonical isoform): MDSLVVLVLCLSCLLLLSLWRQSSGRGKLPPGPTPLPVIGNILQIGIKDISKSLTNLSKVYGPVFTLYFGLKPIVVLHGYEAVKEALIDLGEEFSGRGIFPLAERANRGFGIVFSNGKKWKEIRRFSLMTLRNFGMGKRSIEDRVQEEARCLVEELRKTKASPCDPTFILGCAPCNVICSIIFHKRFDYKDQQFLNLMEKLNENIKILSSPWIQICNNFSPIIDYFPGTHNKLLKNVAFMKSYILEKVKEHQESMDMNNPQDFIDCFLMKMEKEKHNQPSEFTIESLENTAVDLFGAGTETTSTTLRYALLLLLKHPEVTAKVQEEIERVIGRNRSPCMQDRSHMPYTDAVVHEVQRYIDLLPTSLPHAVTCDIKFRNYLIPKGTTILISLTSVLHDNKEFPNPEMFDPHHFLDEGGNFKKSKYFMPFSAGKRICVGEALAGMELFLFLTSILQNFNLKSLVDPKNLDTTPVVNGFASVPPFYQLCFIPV
smiles,measurement,setting,value
CC1(C)CC(Oc2ccc(-c3ccc(C4(C(=O)O)CC4)cc3F)cc2)CC(C)(C)C1,IC50,[1],26 µM
same,IC50,[2],15 µM
same,IC50,[3],30 µM
same,IC50,[4],27 µM
same,IC50,[5],33 µM
same,IC50,[6],11 µM
same,inhibition,[7],97%
same,Clearance,[8],134 mL/h
CC(C(=O)O)c1ccc(-c2ccccc2)c(F)c1 (centres undefined) [FLURBIPROFEN],AUC,[9],311 µg/h/mL
same,AUC,[10],78 µg/h/mL
same,IC50,[6],305 µM
same,Tmax,[11],30 min
same,Tmax,[12],18 min
same,bioavailability,[13],78.3%
same,Cmax,[14],9100 ng/mL
same,Papp,[15],> 5 ×10⁻⁶ cm/s
same,IC50,[16],170 nM
same,Clearance,[17],0.318 mL/min/kg
same,half-life,[18],294 min
same,half-life,[19],306 min
same,Inhibition,[20],No interactions
same,Cmax,[21],49100 ng/mL
same,inhibition,[7],30%
same,Clearance,[8],13.9 mL/h
